This is a sample that favours compounds with a hit; in the whole collection about 5.6% have one here.
CHOP inhibitor = inhibitors of CHOP promoter induction, primary screen, cell-based, unfolded protein response, luciferase reporter. 3.8% of 220,000 active. inhibition, % at 10 µM. CHO-K1 CHOP-promoter luciferase, tunicamycin-induced, 15-18 h;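 active = compounds that reduced the stress-induced luciferase reporter signal by more than about 70% of percent inhibition, limit read from the data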;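 also: 0% = tunicamycin plus vehicle and 100% = wells without tunicamycin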
CHOP UPR activ = activators of apoptotic CHOP UPR arm, primary screen, cell-based, CHO-CHOP luciferase reporter, luminescence, uHTS; UPR activation; percent of tunicamycin response over DMSO baseline; activation, % at 10 µM; 0.34% of 330,000 active;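 active = at 10 µM dose, activation of 40% or more, normalized to positive control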;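 also: 100% = tunicamycin at 10 µg/mL and 0% = DMSO alone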
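Dosing – one dose, 10 µM in 0.5% DMSO · System – CHO-CHOP cells, stable luciferase reporter of PERK-eIF2a-CHOP signalling · Input – 500 cells/well · Control set – tunicamycin 10 µg/mL final as positive, DMSO-only wells as negative · Timing – 6 h compound treatment, 37 °C · Measure – % activation vs tunicamycin · Technique – luminescence read with Steady-Glo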
MPTP inh = mitochondrial permeability transition pore inhibitors, primary screen, biochemical, isolated mouse mitochondria, absorbance. Ca2+ swelling absorbance, 30 min. inhibition, % at 10 µM. 1.4% of 360,000 active. AID 602449, 2012;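 active = inhibition of 50% or more, scaled per plate between neutral and stimulator controls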;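 also: 0% = DMSO wells given calcium and 100% = 1 mM EGTA wells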
aDG glyco up = activators of alpha-DG glycosylation, primary screen, uHTS, Pro5-aDG cells, AlphaScreen; alpha-DG glycosylation AlphaScreen (IIH6); 0% Pro5, 100% B10-LARGE cell signal; activation, % at 10 µM; 0.22% of 360,000 active;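 active = activation of at least 8% versus controls, or a plate z-score of at least 8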;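 also: Pro5 are CHO cells carrying HIG-tagged alpha-DG that lacks glycosylation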
XBP1 UPR activ = activators of adaptive XBP1 UPR arm, primary screen, cell-based, CHO-XBP1 luciferase reporter, luminescence, uHTS. IRE1-XBP1 UPR activation; percent of tunicamycin response, DMSO as zero. activation, % at 20 µM. 0.33% of 330,000 active. AID 463104, 2010;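 active = versus positive control, 20 µM dose yields 30% or more activation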;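 also: 100% = tunicamycin at 10 µg/mL and 0% = DMSO only wells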
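Material: CHO-XBP1 cells stably carrying IRE1-XBP1-driven luciferase reporter / Amount: 1000 cells per well / Compound: 20 µM, 1% DMSO / Times: 6 h treatment, 37 °C / Detection: luciferase luminescence / Measure: % activation of reporter signal versus tunicamycin and DMSO controls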
GRIN3A LBD mod = binders of NR3A ligand-binding domain, primary screen, biophysical, differential scanning fluorimetry, uHTS | Glutamate receptor ionotropic, NMDA 3A (GRIN3A) ligand-binding domain | NR3A LBD differential scanning fluorimetry, Tm shift; 0% = protein alone, 100% = glycine-bound protein | Tm shift relative to glycine control, % at 25 µM | 2.5% of 340,000 active | AID 1259313, 2017;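 active = melting temperature shift of at least 10% of the positive control shift, at one fixed dose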
Rh123 counter = fluorescence retest of MPTP screen hits in isolated mitochondria, single concentration; shares compounds with MPTP inh; membrane potential, Rhodamine 123 fluorescence; inhibition, % at 10 µM; 78% of 5,000 active; in the data active = inhibition above about 22%;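 also: 0% = DMSO vehicle and 100% = positive control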
MPTP abs DR = mitochondrial permeability transition pore inhibitors, dose response, biochemical, absorbance, uHTS hits | IC50, µM | isolated mitochondria swelling | 58% of 780 active | shares compounds with MPTP inh; in the data active = IC50 below about 20 µM
MPTP cs DR = fluorescent counter-screen in isolated mitochondria, dose response, counter-screen for MPTP inhibitor project, biochemical, fluorescence, uHTS hits; shares compounds with MPTP inh; isolated mitochondria counterscreen, fluorescence read-out; IC50, µM; 49% of 780 active; in the data active = IC50 below about 80 µM
* hit, by the source's call; i = inactive; · = not tested or not shown; ! = not confirmed by another sample.

SMILES | CHOP inhibitor | CHOP UPR activ | MPTP inh | aDG glyco up | XBP1 UPR activ | GRIN3A LBD mod | Rh123 counter | others
C/C(=C\c1ccccc1)C(=O)Nc1nc2ccc([N+](=O)[O-])cc2s1 | -13 | 9 | 53* | 0 | -2 | 10 | 66*
c1ccc2c(c1)CCN(c1ncnc3c1[nH]c1ccccc13)C2 | 71* | 7 | 99* | 6 | 7 | -5 | 101*
C#CCOc1ccccc1CNC1CCN(Cc2ccccc2)CC1 | · | 0 | 0 | 0 | -6 | 0 | ·
NS(=O)(=O)c1cccc(NC(=O)c2cc(=O)c3ccccc3o2)c1 | · | 2 | 1 | 0 | -2 | 3 | ·
CCN(CC)S(=O)(=O)c1ccc(NC(=O)C2CC(=O)N(c3ccc4c(c3)OCCO4)C2)cc1 (stereo unspecified) | · | · | -2 | 0 | · | -1 | ·
Cc1ccc(S(=O)(=O)N2CCOCC2)cc1NC(=O)COC(=O)CCC(=O)c1ccc(F)cc1 | · | -1 | 2 | 0 | -1 | 1 | ·
Cc1occc1C(=O)Nc1nccs1 | -14 | -1 | 1 | 0 | 0 | 4 | ·
Cc1cc(O)c2c(c1)C(=O)c1cc(O)cc(O)c1C2=O | 6 | 4 | 50* | 0 | -1 | 10* | 80*
N#CC1=C(N)SC(N)=C(C#N)C1Cc1ccccc1 | 33 | -2 | 77* | 0 | 0 | -3 | 73*
CCCNC(=O)c1ccc2c(=O)c(O)c(-c3ccc(C)cc3)[nH]c2c1 | 35 | 1 | 2 | 2 | 0 | -7 | ·
CCC(C)c1ccc2oc(-c3ccc(NC(=O)Cn4cnc5c(=O)n(C)c(=O)n(C)c54)cc3)nc2c1 (stereo unspecified) | 79* | 22 | 84* | 1 | 25 | 23* | -8 | MPTP abs DR=i;MPTP cs DR=41*
Cc1ccc(C(C)C)c(OCC(=O)Nc2ccccc2N2CCN(C)CC2)c1 | 78* | -10 | 83* | 0 | -2 | -7 | -7 | MPTP abs DR=i;MPTP cs DR=>80
CC1CCC(NC(=O)c2cc3ccccc3cc2O)CC1 (stereo unspecified) | · | 6 | 87* | 0 | 1 | 8 | 94*
O=C(CCN1C(=O)/C(=C\c2ccc(F)cc2)SC1=S)Nc1ccc(O)cc1 | · | 0 | 1 | 0 | -3 | 8 | ·
COc1ccc(NC(=O)c2ccc3c(c2)NC(=O)CS3)cc1S(=O)(=O)Nc1ccc(Br)cc1 | -25 | 3 | 1 | 0 | 0 | 5 | ·
Cc1ccc2cc(CN(CCN(C)C)C(=O)Nc3ccc(Cl)cc3)c(=O)[nH]c2c1 | 2 | 6 | 92* | 2 | 1 | 11* | 100*
N#C/C(=C(/O)c1ccccc1F)c1nc2cc(C(F)(F)F)ccc2s1 | 26 | 3 | 96* | 0 | -3 | 9 | 92*
CO/N=C(\Cn1ncc(N2CCCC2)c(Br)c1=O)c1ccc(Cl)cc1 | 42 | -2 | 0 | 0 | -3 | -1 | ·
S=C(NCCc1ccccc1)Nc1cccc2cnccc12 | 53 | 0 | 86* | 9.0* | 1 | 1 | 85*
Cn1c(=O)c2c(nc(SCc3nn[nH]n3)n2Cc2ccccc2F)n(C)c1=O | -3 | · | -2 | 0 | · | -10 | ·
O=C(NC(=S)N1CCCCC1CO)c1cc(Br)ccc1Cl (stereo unspecified) | · | 3 | -1 | 0 | 1 | -4 | ·
CCCN(CCC)CCCNC(=O)c1cc2c(=O)n(CC)c3ccccc3c2s1 | · | 0 | -2 | 0 | -2 | -1 | ·
COC(=O)Nc1ccc2c(c1)N(C(=O)CCN(C)C)c1ccccc1CC2 | · | 1 | 0 | 0 | -3 | 4 | ·
Cc1occc1-c1nnc(SCC(=O)NCc2ccco2)n1CC(C)C | 27 | -1 | 63* | 0 | 0 | 0 | 6 | MPTP abs DR=i;MPTP cs DR=>80
O=[N+]([O-])c1ccc(O)c(/C=N/NC(=S)Nc2ccc(Cl)cc2Cl)c1 | 18 | -2 | 96* | 0 | 3 | 4 | 47*
SMILES | CHOP inhibitor | CHOP UPR activ | MPTP inh | aDG glyco up | XBP1 UPR activ | GRIN3A LBD mod | Rh123 counter | others
COc1cc2c(=O)n(CC3CCCO3)c(=O)n(CC(=O)Nc3ccccc3)c2cc1OC (stereo unspecified) | · | -1 | -1 | 0 | 1 | -1 | ·
CN(C)S(=O)(=O)c1cc(NC(=O)CSc2nn(-c3ccc(Cl)cc3)c(=S)s2)ccc1Cl | 48 | 2 | 70* | 1 | 0 | 16* | 81*
CCC[n+]1c2ccccc2cc2ccccc21 | · | -3 | -2 | 0 | 1 | 8 | ·
O=C(NCc1ccccn1)Nc1ccc(Cl)c(Cl)c1 | 45 | 2 | 51* | 0 | 3 | 2 | 85*
CCOc1ccc(CCN2C(=O)C(=O)N([C@@H](Cc3ccccc3)CN3CCC[C@H]3CN3C(=O)C(=O)NC[C@@H]3Cc3ccccc3)C[C@@H]2Cc2ccc(O)cc2)cc1 | · | · | -6 | 0 | · | · | ·
CCCCNc1c(-c2ccc(OC)c(SC3CCCCC3)c2)nc2ccc(C)cn12 | · | -9 | 76*! | 1 | -10 | -15 | 98*
CCCOc1cccc(-c2cc(C(=O)NNC(=S)NCC)c3ccccc3n2)c1 | 56 | -1 | 50* | 0 | 0 | 14* | 56*
CCCCc1c(-c2cccc(OC)c2)ncn1CCc1ccccc1OC | · | · | 10 | 0 | · | · | ·
CNc1cncc(-c2ccc(OC)cc2)n1 | · | · | -1 | 0 | · | · | ·
C/C(=N\NC(=O)c1c(Br)c(C)nn1C)c1ccc(NC(=O)c2ccoc2C)cc1 | 20 | 2 | -2 | 0 | 2 | 0 | ·
COc1ccccc1CC(=O)Nc1ccc([N+](=O)[O-])cc1O | 22 | -3 | 54* | 0 | -1 | -13 | 82*
CCOc1ccc(NC(=S)Nc2ccc(Br)cc2Cl)cc1 | 9 | -1 | 8 | 0 | 3 | -3 | ·
Cn1c(=O)c2[nH]c(CCCCCCCCc3nc4ccccc4[nH]3)nc2n(C)c1=O | · | · | 102* | 4 | · | 0 | 94*
O=S(=O)(Nc1cccc(-n2cnnn2)c1)c1ccccc1C(F)(F)F | · | 1 | 0 | 0 | -4 | -1 | ·
OC(c1cc(C(F)(F)F)nc2c(Cl)cc(Cl)cc12)C1CCCCN1 (stereo unspecified) | 2 | 3 | 2 | 0 | 2 | -2 | ·
COc1cccc2sc(Nc3nc(-c4ccncc4)cs3)nc12 | -24 | 3 | -4 | 0 | 28 | -2 | ·
O=C(COC(=O)C1(c2ccc(F)cc2)CCCC1)NCc1ccco1 | 22 | 0 | 90* | 0 | 0 | 2 | 3 | MPTP abs DR=i;MPTP cs DR=61*

High-throughput results (PubChem)
